# Source: PubChem
# A1 inh = caspase 3/7 activation in MEF A1-2A-BIM cells, primary screen, A1 inhibitor project, cell-based, luminescence, HTS; Caspase-Glo 3/7 luminescence, 3 h; percent of clofoctol response, vehicle zero; caspase activation, % (test concentration not listed); 330,000 tested, 0.066% active; AID 2462, 2010;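 active means over half of replicate activation scores above 10%, or exactly half above 10 with the replicate mean above 10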
# H9c2 TAG inh = inhibitors of triacylglycerol accumulation, primary screen, cell-based, uHTS, fluorescence, H9c2; H9c2 cells, Nile Red lipid (TAG) fluorescence; cells loaded with 200 µM oleic acid; inhibition, % at 12.5 µM; 230,000 tested, 0.66% active; AID 651582, 2012;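 active means pattern-corrected inhibition of lipid staining of at least 50% with the nuclear-stain viability signal not falling by more than 50%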
# Calb FLC = C. albicans growth inhibition with fluconazole, primary screen, CaCi-2 strain, Alamar Blue fluorescence | C. albicans CaCi-2 + fluconazole, 48 h | growth inhibition, % (test concentration not listed) | 300,000 tested, 0.57% active | AID 1979, 2009;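 active means growth inhibition above about 58% in most replicates, limit read from the data, passing the limit was not always enough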;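 further: all wells also contain fluconazole at 8 µg/ml as a sub-toxic cotreatment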
# T cruzi repl = inhibitors of intracellular T. cruzi growth, primary screen, luminescence, NIH3T3 host cells | T. cruzi beta-gal in NIH3T3, 90 h | inhibition, % (no concentration beside the values) | 300,000 tested, 1.4% active;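 active means mean inhibition across valid replicates above about 55%, limit read from the data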;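 further: signal also drops with host cell toxicity which is not excluded here; higher percent means less beta-gal luminescence so fewer parasites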
#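 Incubation – ≥90 h infection period, 3 h prior cell attachment · System – NIH/3T3 fibroblasts plus reporter T. cruzi · Doses – compound pinned at 50 nL/well, DMSO · Read-out basis – percent inhibition of parasite-derived β-gal signal · Signal – luminescent β-galactosidase signal after 60 min lysis · Also added – 5000 T. cruzi trypomastigotes/well · Medium – Low-serum DMEM with 2% FBS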
# Beta apoptosis = inhibitors of cytokine-induced beta cell apoptosis, primary screen, luminescence | INS-1E cytokine-induced death, ATP luminescence, 48 h; percent of positive-control rescue, neutral wells zero | protection from apoptosis, % (no concentration beside the values) | 300,000 tested, 0.8% active;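 active means Every replicate reaches about 75%, or at least half do and their mean reaches it too, limit read from the data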;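 further: higher means more ATP so stronger rescue from cytokine killing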
# CSC inhib = cancer stem cell viability inhibitors, primary screen, luminescence; cancer stem cell-like cells viability; inhibition, % at 7.5 µM; 300,000 tested, 1.1% active; in the data active means inhibition above about 75%; tested in HMLE shEcad cells
# A number is an active result; i = inactive; ? = inconclusive; nt = no result shown. An excerpt weighted towards active compounds, which were near 3.1% of everything screened.
SMILES,A1 inh,H9c2 TAG inh,Calb FLC,T cruzi repl,Beta apoptosis,CSC inhib
CCOCCCn1c(=N)c(C(=O)NCc2ccc3c(c2)OCO3)cc2c(=O)n3cccc(C)c3nc21,i,nt,i,58.1,i,i
CCc1ccc2nc(N(CCCN(C)C)C(=O)c3ccc(S(=O)(=O)N4CCCC4)cc3)sc2c1,i,i,i,i,i,i
CCN(N=O)c1ccc(C=C2C=Cc3ccccc32)cc1,nt,i,nt,nt,nt,nt
Fc1ccc(Nc2nc(-c3ccncc3)nc3ccccc23)cc1,i,i,i,i,i,i
O=C(c1ccc(CSc2nc3ccncc3[nH]2)cc1)N1CCCCCC1,i,i,i,i,i,i
CCCCn1c(=O)[nH]c2nc3cc(N)ccc3nc2c1=O,i,nt,nt,nt,i,i
CC(CC(=O)NCCc1ccc(F)cc1)c1ccccc1 (stereo unspecified),i,nt,i,i,i,i
Cc1ccc(CCN=c2c([N+](=O)[O-])nn(-c3ccccc3)n2O)cc1,i,i,i,70,i,i
CC(Oc1ccc2c3c(c(=O)oc2c1)CCCC3)C(=O)NCc1ccncc1 (stereo unspecified),i,nt,i,i,i,i
C[C@@H](NC(=O)[C@@H]1Cc2ccccc2CN1)C(=O)NCC1CCCO1 (stereo partly specified),i,nt,i,i,i,i
CN1CCN(S(=O)(=O)c2cnccc2N2CCN(c3cccc(Cl)c3)CC2)CC1,i,nt,i,56.2,i,i
CC1CCN(CC(=O)Nc2ccccc2Sc2ccccc2)CC1,i,nt,i,i,i,117
Cc1ccc(C#CC[N+](C)(C)CC#Cc2ccccc2)cc1,i,i,i,57.2,i,i
COc1cc(/C=C/C(=O)c2ccc([N+](=O)[O-])o2)ccc1O,i,i,i,?,115,i
CCOc1ccc(N(CC(=O)N2CCOCC2)S(=O)(=O)c2ccc(SC)cc2)cc1,i,nt,i,i,i,i
Cc1ccc(S(=O)(=O)N2CCN(C(=O)COC(=O)Cc3ccc(Cl)cc3)CC2)c(C)c1,i,i,nt,nt,i,nt
COc1ccc(CC(=O)NNS(=O)(=O)c2cccc([N+](=O)[O-])c2)cc1OC,i,nt,i,i,i,nt
COc1cccc(NC(=O)COC(=O)CCn2c(C)csc2=O)c1,i,i,i,i,i,i
CC(C)(C)N(Cc1ccccc1)C(=O)c1cc2ccccc2o1,i,i,i,i,i,78.2
COC(=O)c1c(NC(=O)CC2SC(N)=NC2=O)sc2c1CCC(C(C)(C)C)C2 (stereo unspecified),i,nt,i,i,i,109
CCCC(C)c1nnc(NC(=O)COc2ccc3c(c2)OCO3)s1 (stereo unspecified),i,nt,i,i,i,85
CC1CCC(C(C)C)C(OC(=O)CSc2nccc(=O)[nH]2)C1 (stereo unspecified),i,nt,i,i,i,nt
COc1ccc(C2CC(=O)N(CCCN(C)CCc3ccc(OC)c(OC)c3)C2)cc1 (stereo unspecified),i,nt,i,64,i,i
COc1cc(SC)ccc1C(=O)NCC1CCCCC1,i,nt,i,i,i,i
N#Cc1ccc(-c2ccc(OCC(O)CN3CCCCC3)cc2)cc1 (stereo unspecified),i,nt,i,62,i,i
SMILES,A1 inh,H9c2 TAG inh,Calb FLC,T cruzi repl,Beta apoptosis,CSC inhib
Cc1cc(C)nc(SCc2ccc(C(=O)NNC(=O)Nc3cccc(Cl)c3)cc2)n1,i,nt,i,i,i,110.6
Cc1cc2c(NC(=O)CCCC(=O)O)cccc2nn1,i,i,i,i,i,i
COc1cc(C(=O)NC2CCN(C)CC2)ccc1Nc1ncc2c(n1)N(Cc1ccccc1)CCC(=O)N2C,nt,87,nt,nt,nt,nt
COc1cc(CN2CCN(S(=O)(=O)c3ccccc3)CC2)cc(OC)c1OC,i,i,i,i,i,i
O=C(C1CCN(S(=O)(=O)c2cccs2)CC1)N1CCCC(C(F)(F)F)C1 (stereo unspecified),i,i,i,i,i,i
Oc1ccc(Br)cc1-c1cc(-c2ccc(Cl)cc2)n[nH]1,i,i,i,i,92,i
COc1ccc(CN(CCN(C)C)c2ccccn2)cc1,i,i,nt,i,i,i
COc1cccc(C(C)(O)c2nc(-c3ccc(F)c(Cl)c3)cs2)c1 (stereo unspecified),nt,i,nt,nt,nt,nt
COc1ccc(-c2ccnc(SCC(=O)N3CCN(c4ccccc4)CC3)n2)cc1,i,i,i,i,i,i
COc1ccc(C(=O)N2CCCC(C)(C(=O)NS(=O)(=O)C3CC3)C2)c(OC)c1 (stereo unspecified),nt,i,nt,nt,nt,nt
CCCCN(CC)S(=O)(=O)c1ccc(C(=O)N(CCCN(C)C)c2nc3cc(C)cc(C)c3s2)cc1,i,i,i,67.5,i,98.7
O=C(CCCOc1ccc(Cl)cc1Cl)N/N=C/c1ccccc1,i,nt,i,i,i,i
COc1ccc([C@H]2/C=C\CN(S(=O)(=O)c3ccc(C)cc3)[C@@H](C)C(=O)N2Cc2ccc(F)cc2)cc1,i,i,i,i,i,i
COc1ccc(-c2noc(N3CCC(C(=O)Nc4cccc(OC)c4)CC3)n2)cc1,i,i,i,i,i,i
CCC(C)c1ccccc1N1CC(C(=O)Nc2ccc(S(=O)(=O)N3CCOCC3)cc2)CC1=O (stereo unspecified),i,i,i,i,i,i
CCOC(=O)c1sc(N)nc1C(F)(F)F,nt,i,nt,nt,nt,nt
CCN1CCN(c2cc(C(C)(C)C)nc3c(-c4ccccc4)c(C)nn23)CC1,i,nt,i,i,i,139.8
CCCCN(C)S(=O)(=O)c1ccc(C(=O)N(CCN(C)C)c2nc3ccc(C)cc3s2)cc1,i,nt,i,64.8,i,i
O=C(N/N=C/c1ccccc1)c1ccco1,i,i,i,i,i,i
Cc1ccc(N2C(=O)CC(N(CCc3ccccc3)C(=S)Nc3ccc(N(C)C)cc3)C2=O)cc1 (stereo unspecified),i,i,i,i,i,95
CC(C(=O)N1CCc2ccccc21)N1CCN(Cc2ccccc2)CC1 (stereo unspecified),i,nt,i,56,i,i
CC1CCN(C(=O)COC(=O)CCCN2C(=O)c3cccc4cccc(c34)C2=O)CC1,i,i,i,i,i,nt
O=C(Nc1cccc(F)c1)c1ccccc1,i,i,i,i,i,i
Nc1ccc2nc3c(=O)n(CCc4ccccc4)c(=O)[nH]c3nc2c1,i,i,i,i,i,77
Cc1ccc(NC(=O)NNC(=O)c2cc3ccccc3cc2O)cc1C,i,i,81.3,i,i,i
CCN1C(=O)/C(=C/c2nc3ccccc3c(=O)n2-c2ccc(C)cc2)c2ccccc21,i,nt,i,74,i,i
COc1cc(/C=C/C(=O)CC(=O)/C=C/c2ccc(O)c(OC)c2)ccc1O,i,i,nt,i,nt,94
COc1cc(O)ccc1/C=N/NC(=O)c1ccc([N+](=O)[O-])cc1,i,i,i,i,i,i
COc1ccc(-n2nc([N+](=O)[O-])c(=NCCc3ccccc3)n2O)cc1,i,nt,i,i,i,i
